From article PMC5508335 (Journal of Veterinary Internal Medicine, 2017)
Read-outs that look alike come from different tables or passages of the source.

How the values were obtained:
healthy dogs = assay: Endoscopy of upper gastrointestinal tract after 28 days of therapy; assay type: in vivo, dog; details: day 28; PO daily
How it was run: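 Fifteen healthy dogs were randomized to five PO regimens for 28 days: aspirin 2 mg/kg/d, clopidogrel 2–3 mg/kg/d, prednisone 2 mg/kg/d, prednisone plus aspirin, or prednisone plus clopidogrel. The upper gastrointestinal tract was then assessed.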

platelet function = assay: PFA-100 closure time, antiplatelet responder status; assay type: in vivo, dog
How it was run: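 Fifteen healthy dogs received PO aspirin 2 mg/kg/d, clopidogrel 2–3 mg/kg/d, or either drug combined with prednisone 2 mg/kg/d for 28 days. Responders were defined by PFA closure time: above 300 sec for aspirin, or more than 30% above baseline for clopidogrel. Responder status was compared among groups by Fisher's exact test, with P < 0.05 as significant.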

RBCs = assay: Lysis of canine RBCs by DMSO diluted in PBS; assay type: cell-based, dog
[1] = test system: dogs with hypoadrenocorticism; assay type: in vivo, dog
[2] = test system: New Zealand rabbits with dilated cardiomyopathy induced by doxorubicin; assay: Doxorubicin-induced dilated cardiomyopathy in New Zealand rabbits; assay type: in vivo, rabbit
healthy beagle dogs = details: oral administration, ref previous studies performed by these authors; cited from earlier work
equine neutrophils = assay: neutrophil respiratory burst, luminol chemoluminescence, opsonized zymosan; assay type: cell-based, horses; details: TX 0.5 to 20 μM; dose dependent
[3] = test system: dogs with pulmonic stenosis; assay type: in vivo, dog
canine leukocytes = assay: LPS-stimulated leukocyte cytokine production in whole blood; assay type: cell-based, dog; details: 10^−7 M, 24 h
How it was run: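 Blood from eight healthy adult dogs was incubated with test compound (10−7 M) or control for 24 h. Leukocytes were then stimulated with LPS, and TNF and IL-10 production were measured by a canine-specific multiplex assay.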

platelet aggregation = details: cats with cardiovascular disease already receiving clopidogrel, n = 3
[4] = test system: platelet function (closure time)
[5] = distribution of danofloxacin and tulathromycin in plasma, ISF and PELF by age; assay type: in vivo, calves; details: non‐linear mixed effect modeling
[6] = crossover study of IV dipyrone to control fever; assay type: in vivo, horses; details: single 30 mg/kg IV, 6 hours post administration, versus placebo
[7] = 2 mg/kg every 12 hours for 30 days

## CC(=O)Oc1ccccc1C(=O)O [A, aspirin]
Healthy dogs
  dogs with endoscopic lesions: 1/3
Platelet function; day 14
  dogs classified as responders based on PFA closure times: 2/3
Platelet function; day 28
  dogs classified as responders based on PFA closure times: 1/3

## C[S+](C)[O-] [DMSO]
RBCs; 10, 20, 70 and 80% DMSO
  lysis of RBCs: no hemolysis
RBCs; 30, 40 and 90% DMSO
  lysis of RBCs: mild hemolysis
RBCs; 50 and 100% DMSO
  lysis of RBCs: moderate hemolysis
RBCs; 60% DMSO (diluted in PBS)
  lysis of RBCs: marked hemolysis

## CC(C)(C)C(=O)OCC(=O)[C@H]1CC[C@H]2[C@@H]3CCC4=CC(=O)CC[C@]4(C)[C@H]3CC[C@]12C [DOCP]
[1]; 12 dogs, range 1-29 days
  median time between the DOCP and CHF: 11 days
[1]; HA/DOCP group
  Median survival after the onset of CHF: 953 days

## O=C(N/N=C/c1cccs1)c1ccc2c(c1)OCO2 [LASSBio 294]
[2]; [7]
  E'/A' ratio: < 1
  E/A ratio: < 1
[2]; 2 mg/kg every 12 hours, n = 7, second week
  increase of FS: 35%
Healthy beagle dogs
  increase of shortening fraction: 19.1%

## C[C@]12C=CC(=O)C=C1CC[C@@H]1[C@@H]2C(=O)C[C@@]2(C)[C@H]1CC[C@]2(O)C(=O)CO [P, prednisone]
Healthy dogs
  dogs with endoscopic lesions: 1/3

## CC/C(=C(\c1ccccc1)c1ccc(OCCN(C)C)cc1)c1ccccc1 [TX, Tamoxifen]
Equine neutrophils
  neutrophil respiratory burst induced by opsonized zymosan: inhibits neutrophil respiratory burst

## CC(C)NCC(O)COc1ccc(CC(N)=O)cc1 (centres unmarked) [atenolol]
[3]; 2–3 weeks post-atenolol 1–1.5 mg/kg q12
  maxPG, mean %change ± SD: −15% ± 9
[3]; 2–3 weeks post-atenolol 1–1.5 mg/kg q12, n = 18
  heart rate, mean %change ± SD: −17% ± 13
[3]; post-atenolol
  Percent change in VTI ratio: 6% ± 12

## Oc1ccc2c(c1)[C@@]13CCCC[C@@]1(O)[C@@H](C2)N(CC1CCC1)CC3 [butorphanol]
[3]; 5 minutes post-butorphanol 0.2–0.25 mg/kg IV, n = 18 dogs
  heart rate, mean %change ± SD: −21% ± 16

## C=C1/C(=C\C=C2/CCC[C@]3(C)[C@@H]([C@H](C)CCCC(C)(C)O)CC[C@@H]23)C[C@@H](O)C[C@@H]1O [calcitriol]
Canine leukocytes; control 551 ± 323
  LPS-stimulated IL-10 production, mean±SD: 791 ± 386 pg/mL
Canine leukocytes; eight dogs, control 1694 ± 1023
  LPS-stimulated leukocyte TNF production, mean±SD: 823 ± 862 pg/mL

## COC(=O)[C@H](c1ccccc1Cl)N1CCc2sccc2C1 [clopidogrel]
Healthy dogs
  dogs with endoscopic lesions: 0/3
Platelet function; day 14
  dogs classified as responders based on PFA closure times: 3/3
Platelet function; day 28
  dogs classified as responders based on PFA closure times: 3/3
Platelet aggregation
  PW-AA %Aggregation: 4–19%
[4]; cats already receiving clopidogrel, n = 6
  PFA-P2Y Closure Time: > 300 s
[4]; test repeated while receiving clopidogrel, n = 1
  PFA-P2Y Closure Time: > 300 s

## CN1C[C@@H]2C[C@H]1CN2c1cc2c(cc1F)c(=O)c(C(=O)O)cn2C1CC1 [danofloxacin]
[5]
  age as covariate in plasma concentration differences: not for danofloxacin treated calves

## Cc1c(N(C)CS(=O)(=O)O)c(=O)n(-c2ccccc2)n1C [dipyrone, Dipyrone]
[6]
  control of fever: effectively controlled fever
